Data reported in ChEMBL document CHEMBL4422650, “Design and synthesis of biotinylated cardiac glycosides for probing Nur77 protein inducting pathway” (Bioorg Med Chem Lett, 2019).
The source made the active and inactive calls. The rule behind the calls is not given here.

Key:
Homo sapiens = species: Homo sapiens; experiment: Induction of Nur77 expression in human NIH-H460 cells AT 20 nM after 3 hrs by Western blot analysis; type: functional, cell-based
In short: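 NIH-H460 cancer cells were exposed to probes at 20 nM for 3 h. Nur77 protein was detected by western blotting with an anti-Nur77 antibody. DMSO served as the blank, and the underivatized biotin linker hydrazides were the negative controls.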

[1] = Cytotoxicity against human NIH-H460 cells assessed as cell viability at 50 nM after 48 hrs by MTT assay relative to control
[2] = target: Streptavidin (Streptomyces avidinii) (UniProt P22629); experiment: Binding affinity to Streptomyces avidinii streptavidin at 1 mM after 2 hrs by HABA dye-based UV-vis spectroscopic analysis
Sequence of Streptavidin (Streptomyces avidinii) (P22629 whole entry): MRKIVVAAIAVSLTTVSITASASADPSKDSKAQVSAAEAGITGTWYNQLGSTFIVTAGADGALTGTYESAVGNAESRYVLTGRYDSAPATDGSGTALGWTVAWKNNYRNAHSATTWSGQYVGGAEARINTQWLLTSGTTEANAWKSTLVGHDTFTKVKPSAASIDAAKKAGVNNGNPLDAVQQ

SMILES	Activity (Homo sapiens)	viability at 48 h, 0.05 µM [1]	Activity [2]
C[C@@H]1O[C@@H](O[C@H]2CC[C@]3(/C=N/NC(=O)CCCCCNC(=O)CCCC[C@@H]4SC[C@@H]5NC(=O)N[C@@H]54)[C@H]4C[C@@H](O)[C@]5(C)[C@@H](C6=CC(=O)OC6)CC[C@]5(O)[C@@H]4CC[C@]3(O)C2)[C@H](O)[C@H](O)[C@H]1O	Active	> 90%	Active
C[C@H]1O[C@@H](O[C@H]2CC[C@]3(C=O)[C@H]4C[C@@H](O)[C@]5(C)[C@@H](C6=CC(=O)OC6)CC[C@]5(O)[C@@H]4CC[C@]3(O)C2)[C@H](O)[C@H](O)[C@H]1O	Active		
C[C@@H]1O[C@@H](O[C@H]2CC[C@]3(/C=N/NC(=O)CCCCCCCNC(=O)CCCC[C@@H]4SC[C@@H]5NC(=O)N[C@@H]54)[C@H]4C[C@@H](O)[C@]5(C)[C@@H](C6=CC(=O)OC6)CC[C@]5(O)[C@@H]4CC[C@]3(O)C2)[C@H](O)[C@H](O)[C@H]1O	Active	> 90%	
C[C@H]1O[C@@H](O[C@H]2CC[C@]3(/C=N/NC(=O)CCCC[C@@H]4SC[C@@H]5NC(=O)N[C@@H]54)[C@H]4C[C@@H](O)[C@]5(C)[C@@H](C6=CC(=O)OC6)CC[C@]5(O)[C@@H]4CC[C@]3(O)C2)[C@H](O)[C@H](O)[C@H]1O		> 90%	
C[C@@H]1O[C@@H](O[C@H]2CC[C@]3(/C=N/NC(=O)COCCNC(=O)CCCC[C@@H]4SC[C@@H]5NC(=O)N[C@@H]54)[C@H]4C[C@@H](O)[C@]5(C)[C@@H](C6=CC(=O)OC6)CC[C@]5(O)[C@@H]4CC[C@]3(O)C2)[C@H](O)[C@H](O)[C@H]1O		> 90%	
C[C@H]1O[C@@H](O[C@H]2CC[C@]3(/C=N/NC(=O)CCCCCCCNC(=O)CCCC[C@@H]4SC[C@@H]5NC(=O)N[C@@H]54)[C@H]4C[C@@H](O)[C@]5(C)[C@@H](C6=CC(=O)OC6)CC[C@]5(O)[C@@H]4CC[C@]3(O)C2)[C@H](O)[C@H](O)[C@H]1O	Active	> 90%	Active
NNC(=O)COCCOCCNC(=O)CCCC[C@@H]1SC[C@@H]2NC(=O)N[C@@H]21		> 90%	
C[C@@H]1O[C@@H](O[C@H]2CC[C@]3(/C=N/NC(=O)COCCOCCNC(=O)CCCC[C@@H]4SC[C@@H]5NC(=O)N[C@@H]54)[C@H]4C[C@@H](O)[C@]5(C)[C@@H](C6=CC(=O)OC6)CC[C@]5(O)[C@@H]4CC[C@]3(O)C2)[C@H](O)[C@H](O)[C@H]1O	Active	> 90%	
C[C@H]1O[C@@H](O[C@H]2CC[C@]3(/C=N/NC(=O)COCCOCCOCCNC(=O)CCCC[C@@H]4SC[C@@H]5NC(=O)N[C@@H]54)[C@H]4C[C@@H](O)[C@]5(C)[C@@H](C6=CC(=O)OC6)CC[C@]5(O)[C@@H]4CC[C@]3(O)C2)[C@H](O)[C@H](O)[C@H]1O	Active	> 90%	
C[C@@H]1O[C@@H](O[C@H]2CC[C@]3(/C=N/NC(=O)COCCOCCOCCNC(=O)CCCC[C@@H]4SC[C@@H]5NC(=O)N[C@@H]54)[C@H]4C[C@@H](O)[C@]5(C)[C@@H](C6=CC(=O)OC6)CC[C@]5(O)[C@@H]4CC[C@]3(O)C2)[C@H](O)[C@H](O)[C@H]1O	Active	> 90%	
C[C@@H]1O[C@@H](O[C@H]2CC[C@]3(/C=N/NC(=O)CNC(=O)CCCC[C@@H]4SC[C@@H]5NC(=O)N[C@@H]54)[C@H]4C[C@@H](O)[C@]5(C)[C@@H](C6=CC(=O)OC6)CC[C@]5(O)[C@@H]4CC[C@]3(O)C2)[C@H](O)[C@H](O)[C@H]1O	Active	> 90%	
C[C@@H]1O[C@@H](O[C@H]2CC[C@]3(/C=N/NC(=O)CCCNC(=O)CCCC[C@@H]4SC[C@@H]5NC(=O)N[C@@H]54)[C@H]4C[C@@H](O)[C@]5(C)[C@@H](C6=CC(=O)OC6)CC[C@]5(O)[C@@H]4CC[C@]3(O)C2)[C@H](O)[C@H](O)[C@H]1O	Active	> 90%	
C[C@H]1O[C@@H](O[C@H]2CC[C@]3(/C=N/NC(=O)CNC(=O)CCCC[C@@H]4SC[C@@H]5NC(=O)N[C@@H]54)[C@H]4C[C@@H](O)[C@]5(C)[C@@H](C6=CC(=O)OC6)CC[C@]5(O)[C@@H]4CC[C@]3(O)C2)[C@H](O)[C@H](O)[C@H]1O	Active	> 90%	
C[C@H]1O[C@@H](O[C@H]2CC[C@]3(/C=N/NC(=O)CCCNC(=O)CCCC[C@@H]4SC[C@@H]5NC(=O)N[C@@H]54)[C@H]4C[C@@H](O)[C@]5(C)[C@@H](C6=CC(=O)OC6)CC[C@]5(O)[C@@H]4CC[C@]3(O)C2)[C@H](O)[C@H](O)[C@H]1O	Active	> 90%	
C[C@@H]1O[C@@H](O[C@H]2CC[C@]3(C=O)[C@H]4C[C@@H](O)[C@]5(C)[C@@H](C6=CC(=O)OC6)CC[C@]5(O)[C@@H]4CC[C@]3(O)C2)[C@H](O)[C@H](O)[C@H]1O	Active		
C[C@@H]1O[C@@H](O[C@H]2CC[C@]3(/C=N/NC(=O)CCCC[C@@H]4SC[C@@H]5NC(=O)N[C@@H]54)[C@H]4C[C@@H](O)[C@]5(C)[C@@H](C6=CC(=O)OC6)CC[C@]5(O)[C@@H]4CC[C@]3(O)C2)[C@H](O)[C@H](O)[C@H]1O	Active	> 90%	
C[C@H]1O[C@@H](O[C@H]2CC[C@]3(/C=N/NC(=O)COCCNC(=O)CCCC[C@@H]4SC[C@@H]5NC(=O)N[C@@H]54)[C@H]4C[C@@H](O)[C@]5(C)[C@@H](C6=CC(=O)OC6)CC[C@]5(O)[C@@H]4CC[C@]3(O)C2)[C@H](O)[C@H](O)[C@H]1O	Active	> 90%	
NNC(=O)CCCCCNC(=O)CCCC[C@@H]1SC[C@@H]2NC(=O)N[C@@H]21		> 90%	
C[C@H]1O[C@@H](O[C@H]2CC[C@]3(/C=N/NC(=O)COCCOCCNC(=O)CCCC[C@@H]4SC[C@@H]5NC(=O)N[C@@H]54)[C@H]4C[C@@H](O)[C@]5(C)[C@@H](C6=CC(=O)OC6)CC[C@]5(O)[C@@H]4CC[C@]3(O)C2)[C@H](O)[C@H](O)[C@H]1O	Active	> 90%	
C[C@H]1O[C@@H](O[C@H]2CC[C@]3(/C=N/NC(=O)CCCCCNC(=O)CCCC[C@@H]4SC[C@@H]5NC(=O)N[C@@H]54)[C@H]4C[C@@H](O)[C@]5(C)[C@@H](C6=CC(=O)OC6)CC[C@]5(O)[C@@H]4CC[C@]3(O)C2)[C@H](O)[C@H](O)[C@H]1O	Active	> 90%	
